This is a sample that favours compounds with a hit; in the whole collection about 1.9% have one here.
CHRM5 antagonist = blocks acetylcholine activation of human M5 receptor | P08912 | CHO-hM5 cells, Fluo-8 calcium fluorescence, ACh EC80 | inhibition, % at 3 µM | 360,000 compounds, 0.59% hits | AID 624040;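 active = inhibition above a per-plate cutoff, the mean of that plate's test compounds plus 3 SD, cut at about 27% in these data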;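 note: 0% = acetylcholine EC80 with DMSO and 100% = DMSO without agonist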
M5 PAM = potentiates acetylcholine response at human M5 receptor; P08912; CHO-K1 hM5, Fluo-8 calcium, ACh EC20 PAM; 0% = ACh EC20, 100% = ACh EC100; activation, % at 3 µM; 360,000 compounds, 0.3% hits; AID 624038;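 active = activation above the run cutoff, the mean activation of all test compounds plus 3 SD, cut at about 18% in these data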
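system = human M5 receptor in CHO-K1 cells | reagent = EC20 acetylcholine as agonist stimulus | compound dosing = single-point, 3 µM nominal | incubation = Fluo-8 loading 80 min at 37 °C plus 30 min room temperature | detection = Fluo-8 calcium dye fluorescence, kinetic read | benchmarks = low control EC20 acetylcholine (0%), high control EC100 acetylcholine (100%)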
M4 antag = antagonists of human muscarinic M4 receptor (CHRM4); CHO-hM4 cells, ACh EC80, Fluo-8 calcium fluorescence; inhibition, % at 3 µM; 360,000 compounds, 0.73% hits;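 active = inhibition above its plate's cutoff, the mean inhibition of sample wells plus 3 SD, cut at about 27% in these data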;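 note: 0% = acetylcholine EC80 with DMSO and 100% = DMSO without agonist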
Target sequence (P08173 whole entry, looked up): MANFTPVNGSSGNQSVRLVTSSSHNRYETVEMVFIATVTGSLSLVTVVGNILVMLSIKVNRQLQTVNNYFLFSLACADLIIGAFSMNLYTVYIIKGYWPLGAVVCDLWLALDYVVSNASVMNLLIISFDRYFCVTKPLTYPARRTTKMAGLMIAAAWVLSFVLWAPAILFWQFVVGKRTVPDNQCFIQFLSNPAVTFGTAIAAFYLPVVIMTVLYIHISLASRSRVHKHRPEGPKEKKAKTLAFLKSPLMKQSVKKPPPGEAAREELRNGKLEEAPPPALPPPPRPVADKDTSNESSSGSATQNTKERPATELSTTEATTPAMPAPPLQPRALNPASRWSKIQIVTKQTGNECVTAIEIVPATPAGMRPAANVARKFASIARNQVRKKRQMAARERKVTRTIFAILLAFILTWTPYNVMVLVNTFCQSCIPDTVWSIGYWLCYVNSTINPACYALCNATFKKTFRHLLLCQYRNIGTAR
CHRM4 agonist = agonists of human muscarinic M4 receptor (CHRM4) | 360,000 compounds, 0.14% hits | CHO-K1 hM4/Gqi5, Fluo-8 calcium fluorescence; vehicle 0%, full acetylcholine response 100% | activation, % at 3 µM;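 active = activation above the run mean over all test wells plus 3 SD, cut at about 32% in these data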;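 note: peak over basal fluorescence ratio per well then scaled between controls; 0% = DMSO wells and 100% = acetylcholine at EC100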
M4 PAM = CHRM4 positive allosteric modulation; activation, % at 3 µM; 360,000 compounds, 0.4% hits; P08173; CHO-K1 hM4/Gqi5, Fluo-8 calcium fluorescence, ACh EC20; 0% = ACh EC20, 100% = maximal ACh;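 active = activation above its plate's cutoff, the mean activation of sample wells plus 3 SD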
CHRM5 agonist = agonists of human muscarinic M5 receptor (CHRM5). P08912. CHO-K1 hM5 cells, Fluo-8 calcium fluorescence; 0% DMSO wells, 100% maximal acetylcholine response. activation, % at 3 µM. 360,000 compounds, 0.19% hits;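 active = activation above the run's mean over test compounds plus 3 SD, cut at about 23% in these data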;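 note: signal is peak over basal fluorescence ratio across the kinetic read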
Numbers without * were called inactive.

SMILES	CHRM5 antagonist	M5 PAM	M4 antag	CHRM4 agonist	M4 PAM	CHRM5 agonist
Clc1ccc(-n2ncc3c(NCC4CCCO4)ncnc32)cc1 (stereo not drawn)	-4.9	-2.3	36.8*	2.5	-15.9	3.6
Cc1ccccc1OCC(=O)NCC(=O)N/N=C/c1ccc(Br)o1	-14.9	19.7*	-23.6	9.2	18.9	-1.0
CC1CCN(c2c(NCC3CCC(C(=O)NC4CCCCCC4)CC3)c(=O)c2=O)CC1 (stereo not drawn)	-1.5	1.8	30.7*	0.6	15.3	0.1
CCN(c1ccccc1)S(=O)(=O)c1ccc(Cl)nc1	1.8	8.9	1.0	-0.4	-0.3	-9.4
CC1=C(C(=O)N(C)C)CC(CC(=O)NCc2cccs2)C(=O)N1CCCN1CCCC1=O (stereo not drawn)	5.5	2.1	-1.1	1.1	4.0	-0.6
COc1ccccc1N(C(C)=O)C1=C(Cl)C(=O)c2ccccc2C1=O	35.1*	-8.1	89.7*	1.8	-12.3	1.4
COc1ccc(C2C(C(=O)N3CCN(c4ccccc4)CC3)c3ccccc3C(=O)N2C)cc1 (stereo not drawn)	6.2	-10.2	-1.8	6.5	-8.1	3.9
COc1cc(/C=C(/NC(=O)c2ccccc2)C(=O)N2CCOCC2)c([N+](=O)[O-])cc1OC	28.6*	-6.3	7.9	0.8	-0.9	-1.7
Nc1c(-c2ccccc2)c(CSc2nc3ccccc3[nH]2)nn1-c1ccc(C(=O)O)cc1	-2.2	6.4	-7.8	1.5	23.7*	-2.5
NC(=O)COC(=O)C1CSC2(c3ccc(F)cc3)CCC(=O)N12 (stereo not drawn)	-2.6	2.7	1.3	0.9	6.3	0.2
CCCCNS(=O)(=O)c1ccc(NC(=O)Cc2ccccc2[N+](=O)[O-])cc1	0.1	1.0	0.5	3.6	1.2	0.8
COc1ccccc1Cc1c(C2CCCCC2)nc2c3ccccc3ccn12	1.0	18.3*	-3.1	-0.7	1.0	-2.6
O=C(Nc1ccc(S(=O)(=O)Nc2ccccn2)cc1)C(F)(F)F	4.8	9.7	-2.0	1.4	10.2	-1.9
CC1([N+](=O)[O-])COC2(OC1)C(=O)Nc1ccccc12 (stereo not drawn)	8.5	0.3	47.9*	0.0	-17.6	-3.1
CCOC(=O)c1c(C)[nH]c(C(=O)CN2C(=O)C(=O)N(CC(C)C)C2=O)c1C	-22.4	-10.5	-6.4	6.5	-0.8	-0.2
CC(C)(C)OC(=O)NCCCCCc1cn(CC(=O)NCCCCCCCCCCC(=O)N2CCN(C(=O)OC(C)(C)C)CC2)nn1	12.4	-9.1	2.5	5.5	-0.3	6.5
CCN(CC)CC#CCC(O)(c1ccccc1)C1CCCC1 (stereo not drawn)	94.7*	-23.2	95.3*	1.5	-21.1	-6.3
CCOc1ccc(NC(=O)C2CC(=O)N(CCc3ccc(OC)c(OC)c3)C2)cc1OCC (stereo not drawn)	-7.3	2.8	-20.4	1.3	6.9	-3.1
CC(OC(=O)CCCN=C1NS(=O)(=O)c2ccccc21)C(=O)c1ccccc1 (stereo not drawn)	2.4	-1.1	-10.9	18.4	2.6	25.7*
OC(c1ccccc1)(c1ccccc1)C1CCN(CCCOc2ccc3c(c2)CCCC3)CC1	26.5	-23.5	31.8*	14.9	-12.0	-2.6
O=C1NC(=S)NC1(c1ccccc1)c1ccccc1	8.5	-14.4	40.7*	0.1	-9.4	-11.0
CS(=O)(=O)N(CC(=O)N1CCCC1)c1ccc(Cl)cc1	0.8	5.4	14.2	0.1	-6.4	0.0
COc1ccc(-c2csc3nc(C)n(-n4cccc4)c(=O)c23)cc1	-3.8	9.9	-1.5	-2.8	3.4	-3.3
O=C(NCc1ccccc1Cl)c1ccc(S(=O)(=O)Nc2cccc(C(F)(F)F)c2)cc1	3.4	5.3	14.8	10.4	-1.8	9.7
O=C(CN1CCCCCC1)N1c2ccccc2C=Cc2ccccc21	79.6*	-15.8	95.2*	-0.1	-31.7	-6.4
CN(C)CCOC1c2ccccc2CCc2ccc3ccccc3c21 (stereo not drawn)	33.2*	-30.4	12.0	6.4	-12.2	-16.8
COc1ccc(S(=O)(=O)N2CCCCCC2)cc1C(=O)NCc1ccccc1Cl	-1.9	-0.9	-2.6	-0.2	25.5*	0.4
